According to publication PMC4610013 (Science Advances, 2015):

Experiments:
blood-brain barrier = assay: Contrast-enhanced MRI of BBB integrity; format: in vivo, mouse; conditions: wild-type mice, tail-vein injection, 7-T T1-weighted MRI over 20 min, n = 4
Method in brief: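 Mice received targeting or nontargeting siRNA (20 μg complexed with in vivo-jetPEI in 10% glucose, 15 min at room temperature). On a 7-T small-animal MRI, scans ran before and after tail-vein 100 μl of 1:3-diluted Gd-DTPA (0.5 M stock), monitored 20 min. Settings: TR/TE 500/2.7 ms, 30° flip angle, 8 repetitions. Hippocampal bolus-chase clearance was analysed blind to treatment.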

claudin-5 and occludin = assay: Tight junction protein levels after Aβ treatment; format: cell-based, mouse; conditions: brain endothelial cells, increasing doses, 12 hours after treatment, Western blot
Method in brief: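 Bend.3 mouse brain endothelial cells were grown in DMEM with 20% FCS and 2 mM sodium pyruvate at 37°C, 5% CO2. They were exposed 12 h to increasing concentrations of Aβ(1–40) peptide forms, with unmodified monomer at 0.1 to 1 μM. Cells were lysed in tris/2% SDS/10 mM DTT buffer and spun 12,000 rpm for 20 min at 4°C. Tight junction proteins were measured by Western blot densitometry, n = 3 […] per concentration.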

[1] = cited from earlier work

Compound | extravasation of MRI contrast agent after claudin-5 and occludin cosuppression (blood-brain barrier) | levels of claudin-5 and occludin protein (claudin-5 and occludin) | propensity for aggregation [1]
O=C([O-])CN(CCN(CC(=O)[O-])CC(=O)O)CCN(CC(=O)[O-])CC(=O)O.[Gd+3] [Gd-DTPA, gadolinium–diethylenetriamine pentaacetic acid] | increased extravasation |  | 
Aβ(1–40): unmodified Aβ(1–40) monomer isolated by size exclusion chromatography |  | dose-dependent decrease | 
Aβ(1–40)F19P |  | down-regulated | little or no propensity for aggregation
Aβ(1–40)DiY: dityrosine cross-linked dimer prepared by oxidative cross-linking of Aβ(1–40) |  | down-regulated | 
